Reference: publication PMC4777260 (Pharmacology Research & Perspectives, 2016)

Experiments:
[1] = Fraction unbound in plasma by equilibrium dialysis, human; format: in vitro ADME
Outline: (§1)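 Plasma fraction unbound was determined by equilibrium dialysis in triplicate. Its standard error fed simulations of clinically relevant concentration ranges.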

PT = experiment: Ex vivo prothrombin time; format: in vivo, rat; settings: plasma collected post-AVS, small molecule study
Outline: (§2)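 Rats received a steady-state IV bolus-plus-infusion. A terminal blood sample was taken after the shunt and bleeding procedures into sodium citrate (11 mmol/L final). It was centrifuged at 2500g, 4°C, 15 min. One platelet-poor plasma aliquot was used for clotting times and the other for plasma drug concentration.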

aPTT = experiment: Ex vivo activated partial thromboplastin time; format: in vivo, rat; settings: plasma collected post-AVS, small molecule study
Outline: as §2

fXa [2] = settings: equal fXa occupancy human/rat
[3] = system: rat cuticle bleeding time (CBT); experiment: Rat cuticle bleeding time; format: in vivo
Outline: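 Same anaesthetised, IV bolus-plus-infusion rats as the shunt study. Five minutes after shunt placement, two hind-paw toe cuticles were cut at the quick. The paw was immersed in 37° lactated Ringer's, and time to bleeding cessation was recorded (10 min maximum). A linear model of CBT versus plasma concentration treated 600 s values as right-censored. Median and 5th/95th percentiles were simulated from parameter standard errors.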

rat fIXa = rat fIXa (Rattus norvegicus, UniProt P16296); experiment: fIXa inhibition constant; format: biochemical
fXa [4] = experiment: Calculated fXa enzyme occupancy; parameters: species or system human; settings: C min 107 ng/mL, 5 mg BID SPAF dose
[5] = system: rat arteriovenous shunt (AVS/thrombosis); experiment: Rat arteriovenous shunt; format: in vivo
Outline: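 Male Sprague Dawley rats (350–400 g) were anaesthetised with thiobutabarbital. Test compound or vehicle (35% w/v hydroxypropyl-β-cyclodextrin, 10 mmol/L phosphate buffer) was given as an IV bolus plus constant infusion: five doses, n ≥ 10/group, blinded. At 15 min, a carotid–jugular shunt with silk thread ran 15 min. CW = thread weight gain. A vehicle-proportional Imax model was fitted to CW versus plasma concentration.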

[6] = system: fIIa formation (thrombin generation); experiment: Ex vivo thrombin generation assay; format: in vivo, rat; settings: TF 1, 5, 20 pmol/L trigger
[7] = Fraction unbound in plasma by equilibrium dialysis, rat; format: in vitro ADME
Outline: as §1

fXa [8] = experiment: Calculated fXa enzyme occupancy; settings: rat AVS
Human fIXa = Human fIXa (Homo sapiens, UniProt P00740); experiment: fIXa inhibition constant; format: biochemical
Rat pharmacokinetics = settings: in vivo

Sequence of rat fIXa (P16296 228-462 limits assumed): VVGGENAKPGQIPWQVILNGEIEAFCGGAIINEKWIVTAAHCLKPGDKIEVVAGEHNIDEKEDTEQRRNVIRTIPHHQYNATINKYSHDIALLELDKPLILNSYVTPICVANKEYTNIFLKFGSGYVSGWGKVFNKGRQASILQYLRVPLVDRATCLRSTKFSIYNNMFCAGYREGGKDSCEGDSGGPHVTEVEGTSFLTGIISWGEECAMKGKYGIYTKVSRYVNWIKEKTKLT
Sequence of rat fIXa (P16296 40-185 partner limits assumed): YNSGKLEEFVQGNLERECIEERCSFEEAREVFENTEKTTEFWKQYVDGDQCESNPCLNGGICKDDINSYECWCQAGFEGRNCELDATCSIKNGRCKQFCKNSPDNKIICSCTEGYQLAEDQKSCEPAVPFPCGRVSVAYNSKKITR
Sequence of Human fIXa (P00740 227-461 limits assumed): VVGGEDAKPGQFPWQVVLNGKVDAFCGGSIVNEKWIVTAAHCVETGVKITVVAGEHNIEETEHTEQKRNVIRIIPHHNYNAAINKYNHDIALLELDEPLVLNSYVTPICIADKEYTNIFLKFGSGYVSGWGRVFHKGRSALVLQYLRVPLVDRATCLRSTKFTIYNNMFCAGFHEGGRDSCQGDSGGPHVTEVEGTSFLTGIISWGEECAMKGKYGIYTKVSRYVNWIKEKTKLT
Sequence of Human fIXa (P00740 47-191 partner limits assumed): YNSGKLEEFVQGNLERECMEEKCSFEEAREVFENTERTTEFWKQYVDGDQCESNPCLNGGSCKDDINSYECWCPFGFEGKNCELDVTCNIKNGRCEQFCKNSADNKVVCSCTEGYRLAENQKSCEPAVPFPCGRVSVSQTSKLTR

COc1ccc(-n2nc(C(N)=O)c3c2C(=O)N(c2ccc(N4CCCCC4=O)cc2)CC3)cc1 [Apixaban]
fraction unbound [1]: 0.093 ± 0.013
effect on PT (in words) (PT): concentration‐dependent increase
effect on aPTT (in words) (aPTT): concentration‐dependent increase
predicted rat equivalent of C avg (fXa [2]): 24 µM
animals that reached the limit of the CBT assay (600 sec) ([3]; higher doses): 17
Slope (slope of the drug effect on bleeding time) ([3]; linear PK/PD model of CBT vs rat plasma concentration): 29.6
effect on CBT vs vehicle (in words) ([3]; two effective doses A4, A5): significant prolongation of the CBT
Ki (rat fIXa): > 30 µM
calculated EO achieved at median C min (fXa [4]): 99.2%
target CW corresponding to the apixaban clinical C min ([5]; PK/PD model simulation at rat equivalent of clinical C min): 16 (12–24) mg
CW reduction vs vehicle (in words) ([5]; two highest doses A4 (3/3.75 mg/kg), A5 (8/10.2 mg/kg)): significant CW reduction
I max (maximal inhibition of CW) ([5]; vehicle-proportional Imax PK/PD model of CW vs rat plasma concentration): 0.946
activity in TGA (in words) [6]: activity was constant across the TF concentration tested
fraction unbound [7]: 0.019
fXa EO required to ensure CW <50 mg in all animals (fXa [8]): > 99%
Ki (Human fIXa): > 30 µM
clearance (Rat pharmacokinetics): 12 mL/min/kg
half-life (Rat pharmacokinetics): 51.6 min
